From PubChem
Compounds with a hit are over-represented: about 1.8% of the library has one in this group of screens.
Casp6 inh: caspase-6 (human) enzyme inhibition; P55212; purified caspase-6, Z-VEID-R110 cleavage fluorescence; inhibition, % at 12.5 µM; actives 0.53% (n = 350,000); AID 686996;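 active = mean inhibition across replicates at least about 35%, with every replicate also reaching that limit, limit read from the data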;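 also: 0% = median of neutral control wells and 100% = no fluorescence left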
Target sequence (P55212 24-179 limits assumed): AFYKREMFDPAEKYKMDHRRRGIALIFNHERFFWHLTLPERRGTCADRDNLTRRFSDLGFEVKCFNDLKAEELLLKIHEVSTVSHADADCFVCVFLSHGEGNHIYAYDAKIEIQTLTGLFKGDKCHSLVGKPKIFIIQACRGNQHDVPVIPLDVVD
Target sequence (P55212 194-293 limits assumed): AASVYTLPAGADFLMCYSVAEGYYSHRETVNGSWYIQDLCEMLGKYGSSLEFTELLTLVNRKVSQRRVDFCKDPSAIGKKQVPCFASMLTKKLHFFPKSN
LEDGF integ inh: blocks HIV-1 LEDGF/p75-dependent DNA integration. inhibition, % at 3.7 µM. TR-FRET IN-LEDGF/p75 DNA integration, Eu/Cy5. actives 0.64% (n = 370,000). AID 743269;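 active = inhibition above the screen-wide mean plus 3 SD, cut at about 13% in these data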;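 also: signal is the Cy5 over europium emission ratio at 671 and 618 nm; 0% = plate median of compound wells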
MBD2 inh: MBD2-methylated oligo binding inhibition; Q9UBB5; TR-FRET, MBD2 binding to methylated oligonucleotide; inhibition, % at 4.4 µM; actives 0.31% (n = 370,000); AID 686964; in the data active = inhibition above about 13%
Target sequence (Q9UBB5 whole entry, looked up): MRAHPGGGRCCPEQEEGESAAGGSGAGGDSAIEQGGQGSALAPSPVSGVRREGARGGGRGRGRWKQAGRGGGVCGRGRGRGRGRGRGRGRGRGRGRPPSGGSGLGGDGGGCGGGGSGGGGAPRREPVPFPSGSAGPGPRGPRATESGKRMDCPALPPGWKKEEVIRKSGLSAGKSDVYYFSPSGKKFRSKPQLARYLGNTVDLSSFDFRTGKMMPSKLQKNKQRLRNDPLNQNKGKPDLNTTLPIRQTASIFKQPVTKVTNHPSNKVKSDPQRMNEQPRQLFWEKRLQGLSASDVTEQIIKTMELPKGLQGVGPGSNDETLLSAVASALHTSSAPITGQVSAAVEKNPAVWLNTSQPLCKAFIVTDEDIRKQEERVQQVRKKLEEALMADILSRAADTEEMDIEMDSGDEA
TDP2 absorb: blocks human TDP2 phosphodiesterase activity | actives 0.34% (n = 370,000) | O95551 | inhibition, % at 12.8 µM | recombinant TDP2, T5PNP hydrolysis, p-nitrophenol absorbance 415 nm;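 active = inhibition above the mean of all tested compounds plus 3 SD, set per campaign, cut at about 25% in these data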;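 also: 0% = DMSO with enzyme and 100% = buffer with substrate but no TDP2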
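Incubation: 2 h at 37 °C; Test system: recombinant human TDP2; Quantity: enzyme 120 nM; Read-out basis: percent inhibition; Medium: 50 mM Tris-HCl pH 7.5 with Mg2+, KCl, DTT, BSA; Repeats: single replicate; Compound: 12.8 µM single point, 1% DMSO; Signal: epi absorbance; Reagent: 5 mM T5PNP chromogenic substrate; Benchmarks: no-enzyme high, DMSO-plus-enzyme low.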
NSD2 inh: inhibitors of human histone methyltransferase NSD2; O96028; AID 743445; NSD2 peptide methylation, AlphaScreen, 120 min; inhibition, % at 12.5 µM; actives 0.54% (n = 310,000); in the data active = inhibition above about 50%
UHRF1 binding: UHRF1 methyl-DNA binding inhibition. UHRF1 binding to methylated oligo, TR-FRET. actives 0.75% (n = 370,000). inhibition, % at 4.4 µM; in the data active = inhibition above about 21%;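 also: UHRF1 SRA domain binding a hemimethylated CpG hairpin DNA probe; 0% = median of test compound wells and 100% = reference inhibitor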
AlphaScreen art: counter-screen for NSD2 inhibitors: AlphaScreen artifacts | shares compounds with NSD2 inh | AlphaScreen artifact counterscreen, preloaded methylated H4 peptide | AC35, µM (titrated, usually from 10 µM), for the others: at the highest dose activity change, negative = signal loss | actives 9.4% (n = 1,500); call rule not given here
Numbers without * were called inactive; / = not tested or not shown.

SMILES	Casp6 inh	LEDGF integ inh	MBD2 inh	TDP2 absorb	NSD2 inh	UHRF1 binding	AlphaScreen art
CCN(CC)CCNC(=O)c1cc2cc(Br)ccc2s1	/	-1.4	-5.8	-17.1	56.4*	-3.4	-4.2%
CCCCOc1ccc(-c2nnc(N)s2)cc1	-3.4	4.6	-1.2	-6.2	-0.3	-2.7	/
CSc1ccccc1NC(=O)CN(C)C(=O)COc1ncnc2ccccc12	0.3	-2.3	1.3	0.4	55.7*	5.1	0.7%
Nc1c(Br)cc(Br)c2c1[nH]c(=O)c1ccccc12	38.8*	-5.9	-6.7	-0.6	73.1*	-10.1	-7.7%
O=C1NN(c2ccc(Cl)cc2)C(=O)/C1=C\c1ccc(-c2cccc(C(=O)O)c2)o1	73.3*	-0.3	4.9	-5.2	53.8*	28.0*	-12.1%
CCCCn1nnc(NC(=O)c2ccco2)n1	/	-2.6	-1.0	7.9	122.8*	0.2	3.2%
O=C(NCCc1ccccc1)C1=COCCO1	5.5	-4.8	0.2	2.9	-0.4	-1.7	/
COc1cc(C(=O)Oc2cccc(/C=N/NC(=O)c3cccnc3)c2)cc(OC)c1OC	-5.1	-3.8	6.0	-18.2	97.9*	0.7	-1.1%
Cc1ccc(/C(N)=N/OC(=O)Cc2cccs2)cc1	/	-2.2	-2.7	0.9	0.7	0.5	/
O=C(CN1C(=O)/C(=C/c2ccco2)SC1=S)Nc1ccc(O)c(C(=O)O)c1	0.2	46.9*	7.2	4.0	116.2*	58.4*	-12.7%
Cc1noc(C)c1S(=O)(=O)Nc1ccc2c(c1)C(=O)N([C@H](C)CO)C[C@H](C)[C@H](CN(C)C)OCCCC[C@H](C)O2	3.3	/	/	/	/	/	/
Cc1nnc(NS(=O)(=O)c2ccc(N)cc2)s1	5.2	-1.3	0.1	7.1	/	-3.8	/
O=C(C[C@@H]1CC[C@@H]2[C@H](COC[C@H](O)CN2CCc2ccccc2)O1)NCc1ccc(Oc2ccccc2)cc1	-0.7	/	/	/	/	/	/
C[C@H]1CN([C@@H](C)CO)C(=O)c2ccccc2-c2ccccc2CO[C@H]1CN(C)C(=O)c1ccccc1	-3.3	/	/	/	/	/	/
CC(C)(C)NC(=O)COC(=O)c1ccc2c(c1)C(=O)N(Cc1ccco1)C2=O	5.9	0.8	-0.2	-6.3	75.0*	0.7	-0.8%
CCN(CC)S(=O)(=O)c1cccc(-c2nnc(SCCCC(=O)c3ccc(F)cc3)o2)c1	/	2.3	-1.7	-1.8	126.6*	2.5	-1.2%
CN(CC(=O)Nc1ccccc1Cl)C(=O)COC(=O)c1cccs1	0.4	0.9	5.1	3.5	-3.6	-1.4	/
COc1ccc(C(=O)NCCONC(=O)c2ccc(OC)cc2)cc1	-1.4	1.1	-0.5	3.2	0.0	2.8	/
O=C(COC(=O)c1cc(S(=O)(=O)N2CCOCC2)ccc1F)c1ccc[nH]1	/	-3.5	6.6	2.5	69.3*	-1.8	-4.2%
Cc1c(-c2cccc(Cl)c2)nc2ccccc2c1C(=O)OC/C(O)=C(\C#N)c1nc2ccccc2[nH]1	2.7	-3.2	-2.4	9.0	55.9*	-1.6	-9.3%
CCNC(=O)Cc1ccc(NS(=O)(=O)c2ccc(F)cc2)cc1	/	-2.0	4.7	-3.6	109.1*	0.2	-1.7%
CC(C)C#Cc1cnc2c(c1)C(=O)N([C@@H](C)CO)C[C@@H](C)[C@@H](CN(C)C(=O)Nc1ccc(F)cc1)O2	1.6	/	/	/	/	/	/
C[C@H]1CN([C@@H](C)CO)S(=O)(=O)c2ccc(-c3ccc(C#N)cc3)cc2O[C@H]1CN(C)C	-1.4	/	/	/	/	/	/
CCCCNC(=O)C1C(c2ccc(C(F)(F)F)cc2)=Nc2ccccc2N1C(C)=O (stereo not drawn)	1.9	-2.0	-9.2	3.6	-0.9	1.0	/
Cc1ccc(N2C(=O)N(CC(=O)Nc3cccc([N+](=O)[O-])c3C)C(=O)C2C)cc1 (stereo not drawn)	0.1	1.5	0.8	5.9	92.0*	0.1	-3.7%
SMILES	Casp6 inh	LEDGF integ inh	MBD2 inh	TDP2 absorb	NSD2 inh	UHRF1 binding	AlphaScreen art
COc1cn(-c2ccccc2)nc1C(=O)NCc1ccccc1	-0.8	4.1	-0.8	5.4	79.5*	-0.4	-4.5%
C[C@H](CO)N1C[C@H](C)[C@H](CN(C)Cc2ccc(C(=O)O)cc2)Oc2c(NS(=O)(=O)c3cn(C)cn3)cccc2C1=O	-3.1	/	/	/	/	/	/
Cc1c(CN(C)C)c2c(n1Cc1ccccc1)C(=O)c1ccccc1-2	/	1.9	-15.9	7.0	92.7*	-10.7	5.73µM*
Cc1c(C)c2cc(Cl)c(O)c(CN(C)C)c2oc1=O	/	-6.5	-7.2	-16.1	118.7*	-3.4	-2.0%
COc1ccccc1NC(=S)Nc1cccc2cnccc12	8.5	1.9	-2.7	2.4	82.1*	1.0	-1.1%
O=S(=O)(c1ccc(-c2ccon2)s1)N1CCN(CCN2CCOCC2)CC1	-3.6	-4.0	-3.0	-2.0	1.8	-0.6	/
O=C(C[C@H]1C[C@H]2c3cc(NC(=O)C4CCOCC4)ccc3O[C@H]2[C@@H](CO)O1)NCc1ccccn1	3.7	/	/	/	/	/	/
O=C(CSc1nn(-c2ccccc2)c(=S)s1)Nn1cnnc1	/	0.3	-1.9	-10.6	-1.1	1.6	/
COc1cccc(CN(C)C(=O)c2cc(COc3c(F)cccc3F)on2)c1	3.1	6.2	-0.3	-10.2	99.1*	1.4	3.2%
O=C(CCCN1C(=O)/C(=C\c2cccs2)SC1=S)Nc1cccc(C(=O)O)c1	-1.3	-1.1	-4.8	-11.6	14.1	-1.3	/
CC(C)CC(=O)N1CCC(O)(CS(=O)(=O)Cc2ccccc2Cl)CC1	/	2.5	-1.2	8.7	102.7*	-0.7	-0.1%
O=C(N1CCOCC1)N1CCCN(C(=O)N2CCOCC2)CC1	/	-3.7	7.6	1.1	-0.4	6.9	/
Cc1cc([N+](=O)[O-])cc2c1NC(=O)C2(O)N1CCOCC1 (stereo not drawn)	7.3	1.1	-3.7	13.5	59.2*	-3.1	1.6%
CC(C)c1ccc(NC(=S)N2CCCC(c3ccc(F)cc3)=N2)cc1	0.7	1.3	-1.3	-19.0	60.0*	2.6	0.3%
COc1ccc(OC)c(NC(=O)c2cc(S(=O)(=O)NCc3ccco3)ccc2F)c1	/	-0.1	5.2	-7.6	/	1.3	/
CC(=O)c1ccc(NC(=S)NCCc2cccc(Cl)c2)cc1	2.5	-4.4	1.7	4.5	53.4*	0.5	-1.8%
O=C(COC(=O)c1cc(S(=O)(=O)N2CCOCC2)ccc1Cl)c1ccc[nH]1	7.9	2.8	1.8	2.0	-0.2	-2.0	/
C[C@@H]1CN([C@H](C)CO)C(=O)c2cccc(NS(=O)(=O)c3ccc(Cl)cc3)c2O[C@@H]1CN(C)Cc1ccc2c(c1)OCO2	3.2	/	/	/	/	/	/
C/C(=N\Nc1ccc(Cl)c(C(=O)O)c1)c1cccs1	4.2	2.5	2.3	-23.1	11.5	17.2	/
